Data reported in ChEMBL document CHEMBL4184294, “A small group of sulfated benzofurans induces steady-state submaximal inhibition of thrombin” (Bioorg Med Chem Lett, 2018).
The source made the active and inactive calls. No cut-off for these calls is given here.

Key:
[1] = target: T1, Prothrombin (Homo sapiens, UniProt P00734); assay: Partial allosteric inhibition of human thrombin at 300 uM using spectrozyme TH as substrate pretreated for 10 mins followed by substrate addition by spectrophotometric method relative to control
[2] = target: T1, Prothrombin; assay: Partial allosteric inhibition of human thrombin using spectrozyme TH as substrate pretreated for 10 mins followed by substrate addition by spectrophotometric method
Summary of the method: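 Chromogenic substrate hydrolysis by thrombin read spectrophotometrically in 20 mM Tris-HCl pH 7.4 with […], 100 mM NaCl and 0.1% PEG 8000 at 25 °C. Sigmoidal fits gave IC50 and efficacy (ΔY). Errors ±1 S.E.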

[3] = target: T1, Prothrombin; assay: Partial allosteric inhibition of human thrombin at 500 uM using spectrozyme TH as substrate pretreated for 10 mins followed by substrate addition by spectrophotometric method relative to control
[4] = tested on: CCOC(=O)c1c(C)oc2cc(OCCc3ccccc3)c(OCc3oc4cc(OC)c(OS(=O)(=O)O)cc4c3C(=O)OCC)cc12; assay: Non competitive inhibition of human thrombin assessed as substrate Km at 40 uM using varying levels of spectrozyme TH as substrate measured after 10 mins by Michaelis-Menten plot analysis (reference value: 9.3 +/- 2.8 uM)
[5] = tested on: CCOC(=O)c1c(C)oc2cc(OCCc3ccccc3)c(OCc3oc4cc(OC)c(OS(=O)(=O)O)cc4c3C(=O)OCC)cc12; assay: Non competitive inhibition of human thrombin assessed as substrate Km at 10 uM using varying levels of spectrozyme TH as substrate measured after 10 mins by Michaelis-Menten plot analysis (reference value: 9.3 +/- 2.8 uM)
[6] = tested on: CCOC(=O)c1c(C)oc2cc(OCc3ccccc3)c(OCc3oc4cc(OCC5CCCCC5)c(OS(=O)(=O)O)cc4c3C(=O)OCC)cc12; assay: Mixed-type inhibition of human thrombin assessed as substrate Vmax at 40 uM using varying levels of spectrozyme TH as substrate measured after 10 mins by Michaelis-Menten plot analysis (reference value: 48.2 +/- 2.8 mAU/min)
[7] = tested on: CCOC(=O)c1c(C)oc2cc(OCCc3ccccc3)c(OCc3oc4cc(OC)c(OS(=O)(=O)O)cc4c3C(=O)OCC)cc12; assay: Non competitive inhibition of human thrombin assessed as substrate Vmax at 10 uM using varying levels of spectrozyme TH as substrate measured after 10 mins by Michaelis-Menten plot analysis (reference value: 51.0 +/- 2.8 mAU/min)
[8] = tested on: CCOC(=O)c1c(C)oc2cc(OCCc3ccccc3)c(OCc3oc4cc(OC)c(OS(=O)(=O)O)cc4c3C(=O)OCC)cc12; assay: Non competitive inhibition of human thrombin assessed as substrate Km at 1 uM using varying levels of spectrozyme TH as substrate measured after 10 mins by Michaelis-Menten plot analysis (reference value: 9.3 +/- 2.8 uM)
[9] = tested on: CCOC(=O)c1c(C)oc2cc(OCCc3ccccc3)c(OCc3oc4cc(OC)c(OS(=O)(=O)O)cc4c3C(=O)OCC)cc12; assay: Non competitive inhibition of human thrombin assessed as substrate Km at 2 uM using varying levels of spectrozyme TH as substrate measured after 10 mins by Michaelis-Menten plot analysis (reference value: 9.3 +/- 2.8 uM)
[10] = tested on: CCOC(=O)c1c(C)oc2cc(OCc3ccccc3)c(OCc3oc4cc(OCC5CCCCC5)c(OS(=O)(=O)O)cc4c3C(=O)OCC)cc12; assay: Mixed-type inhibition of human thrombin assessed as substrate Vmax at 1 uM using varying levels of spectrozyme TH as substrate measured after 10 mins by Michaelis-Menten plot analysis (reference value: 48.2 +/- 2.8 mAU/min)
[11] = tested on: CCOC(=O)c1c(C)oc2cc(OCc3ccccc3)c(OCc3oc4cc(OCC5CCCCC5)c(OS(=O)(=O)O)cc4c3C(=O)OCC)cc12; assay: Mixed-type inhibition of human thrombin assessed as substrate Km at 1 uM using varying levels of spectrozyme TH as substrate measured after 10 mins by Michaelis-Menten plot analysis (reference value: 8.6 +/- 2.8 uM)
[12] = tested on: CCOC(=O)c1c(C)oc2cc(OCc3ccccc3)c(OCc3oc4cc(OCC5CCCCC5)c(OS(=O)(=O)O)cc4c3C(=O)OCC)cc12; assay: Mixed-type inhibition of human thrombin assessed as substrate Km at 2 uM using varying levels of spectrozyme TH as substrate measured after 10 mins by Michaelis-Menten plot analysis (reference value: 8.6 +/- 2.8 uM)
[13] = tested on: CCOC(=O)c1c(C)oc2cc(OCc3ccccc3)c(OCc3oc4cc(OCC5CCCCC5)c(OS(=O)(=O)O)cc4c3C(=O)OCC)cc12; assay: Mixed-type inhibition of human thrombin assessed as substrate Vmax at 10 uM using varying levels of spectrozyme TH as substrate measured after 10 mins by Michaelis-Menten plot analysis (reference value: 48.2 +/- 2.8 mAU/min)
[14] = tested on: CCOC(=O)c1c(C)oc2cc(OCCc3ccccc3)c(OCc3oc4cc(OC)c(OS(=O)(=O)O)cc4c3C(=O)OCC)cc12; assay: Non competitive inhibition of human thrombin assessed as substrate Vmax at 1 uM using varying levels of spectrozyme TH as substrate measured after 10 mins by Michaelis-Menten plot analysis (reference value: 51.0 +/- 2.8 mAU/min)
[15] = tested on: CCOC(=O)c1c(C)oc2cc(OCc3ccccc3)c(OCc3oc4cc(OCC5CCCCC5)c(OS(=O)(=O)O)cc4c3C(=O)OCC)cc12; assay: Mixed-type inhibition of human thrombin assessed as substrate Km at 10 uM using varying levels of spectrozyme TH as substrate measured after 10 mins by Michaelis-Menten plot analysis (reference value: 8.6 +/- 2.8 uM)
[16] = tested on: CCOC(=O)c1c(C)oc2cc(OCc3ccccc3)c(OCc3oc4cc(OCC5CCCCC5)c(OS(=O)(=O)O)cc4c3C(=O)OCC)cc12; assay: Mixed-type inhibition of human thrombin assessed as substrate Vmax at 2 uM using varying levels of spectrozyme TH as substrate measured after 10 mins by Michaelis-Menten plot analysis (reference value: 48.2 +/- 2.8 mAU/min)
[17] = tested on: CCOC(=O)c1c(C)oc2cc(OCCc3ccccc3)c(OCc3oc4cc(OC)c(OS(=O)(=O)O)cc4c3C(=O)OCC)cc12; assay: Non competitive inhibition of human thrombin assessed as substrate Vmax at 40 uM using varying levels of spectrozyme TH as substrate measured after 10 mins by Michaelis-Menten plot analysis (reference value: 51.0 +/- 2.8 mAU/min)
[18] = tested on: CCOC(=O)c1c(C)oc2cc(OCc3ccccc3)c(OCc3oc4cc(OCC5CCCCC5)c(OS(=O)(=O)O)cc4c3C(=O)OCC)cc12; assay: Mixed-type inhibition of human thrombin assessed as substrate Km at 40 uM using varying levels of spectrozyme TH as substrate measured after 10 mins by Michaelis-Menten plot analysis (reference value: 8.6 +/- 2.8 uM)

Row | Compound | inhibition [1] | Efficacy [2] [%] | IC50 [2] [µM] | inhibition [3] [%] | also measured
1 | CCOC(=O)c1c(C)oc2cc(OCc3ccccc3)c(OCc3oc4cc(OC)c(OS(=O)(=O)O)cc4c3C(=O)OCC)cc12 | > 50% | 57 | 2 |  | 
2 | CCOC(=O)c1c(C)oc2cc(OCc3ccccc3)c(OCc3oc4cc(OC)c(OS(=O)(=O)O)cc4c3C(=O)OCCOS(=O)(=O)O)cc12 | > 50% | 74 | 14 |  | 
3 | CCOC(=O)c1c(C)oc2cc(OCc3cccc(OS(=O)(=O)O)c3)c(OS(=O)(=O)O)cc12 |  |  | > 500 | > 50 | 
4 | CCOC(=O)c1c(COc2cc3c(C(=O)OCc4ccc(OCOC)cc4)c(C)oc3cc2OC)oc2cc(OC)c(OS(=O)(=O)O)cc12 | > 50% | 66 | 2.6 |  | 
5 | CCOC(=O)c1c(C)oc2cc(OCc3cccc(OC(C)C)c3)c(OCc3oc4cc(OC)c(OS(=O)(=O)O)cc4c3C(=O)OCC)cc12 | > 50% | 57 | 2.6 |  | 
6 | CCOC(=O)c1c(C)oc2cc(OCC3CCCCC3)c(OCc3oc4cc(OCC5CCCCC5)c(OS(=O)(=O)O)cc4c3C(=O)OCC)cc12 | > 50% | 93 | 8.7 |  | 
7 | CCOC(=O)c1c(C)oc2cc(OCc3ccc(OCOC)cc3)c(OCc3oc4cc(OC)c(OS(=O)(=O)O)cc4c3C(=O)OCC)cc12 | > 50% | 61 | 3.3 |  | 
8 | COc1cc2oc(C)c(C(=O)OCCOS(=O)(=O)O)c2cc1OS(=O)(=O)O |  |  | > 500 | > 50 | 
9 | CCOC(=O)c1c(C)oc2cc(OCc3cccc(OC(C)C)c3)c(OS(=O)(=O)O)cc12 |  |  | > 500 | > 50 | 
10 | CCCOC(=O)c1c(COc2cc3c(C(=O)OCc4ccccc4)c(C)oc3cc2OC)oc2cc(OC)c(OS(=O)(=O)O)cc12 | > 50% | 68 | 4.9 |  | 
11 | COc1cc2oc(C)c(C(=O)OCc3ccccc3)c2cc1OS(=O)(=O)O |  | 95 | 168 | > 50 | 
12 | CCOC(=O)c1c(C)oc2cc(Oc3cccc(OS(=O)(=O)O)c3)c(OCc3oc4cc(OC)c(OS(=O)(=O)O)cc4c3C(=O)OCC)cc12 | inactive |  | > 300 |  | 
13 | CCOC(=O)c1c(C)oc2cc(OCc3cccc(OCOC)c3)c(OS(=O)(=O)O)cc12 |  | 75.9 | 229 | > 50 | 
14 | CCOC(=O)c1c(C)oc2cc(OCc3cccc(OCOC)c3)c(OCc3oc4cc(OC)c(OS(=O)(=O)O)cc4c3C(=O)OCC)cc12 | > 50% | 59 | 4 |  | 
15 | CCOC(=O)c1c(C)oc2cc(OCc3ccc(OC(C)C)cc3)c(OCc3oc4cc(OC)c(OS(=O)(=O)O)cc4c3C(=O)OCC)cc12 | > 50% | 74 | 2.3 |  | 
16 | CCOC(=O)c1c(C)oc2cc(OCc3ccc(OC(C)C)cc3)c(OS(=O)(=O)O)cc12 |  |  | > 500 | > 50 | 
17 | Prothrombin (Homo sapiens) (from UniProt P00734) |  |  |  |  | Km [4]: 6.8 µM; Km [5]: 7.4 µM; Vmax [6]: 26.5 mAU/min; Vmax [7]: 30.9 mAU/min; Km [8]: 8.3 µM; Km [9]: 9.2 µM; Vmax [10]: 43.8 mAU/min; Km [11]: 8.8 µM; Km [12]: 10.7 µM; Vmax [13]: 32.5 mAU/min; Vmax [14]: 44.1 mAU/min; Km [15]: 29.7 µM; Vmax [16]: 38.7 mAU/min; Vmax [17]: 23.7 mAU/min; Km [18]: 61 µM
18 | CCOC(=O)c1c(C)oc2cc(OC)c(OCc3oc4cc(OCC5CCCCC5)c(OS(=O)(=O)O)cc4c3C(=O)OCC)cc12 | > 50% | 77 | 3.8 |  | 
19 | CCOC(=O)c1c(C)oc2cc(OCc3ccccc3)c(OS(=O)(=O)O)cc12 |  | 72 | 134 | > 50 | 
20 | CCOC(=O)c1c(C)oc2cc(OCc3ccccc3)c(OCc3cccc(S(=O)(=O)O)c3)cc12 |  |  | > 500 | > 50 | 
21 | CCOC(=O)c1c(COc2cc3c(C(=O)OCCc4ccccc4)c(C)oc3cc2OC)oc2cc(OC)c(OS(=O)(=O)O)cc12 | > 50% | 58 | 3.2 |  | 
22 | CCOC(=O)c1c(C)oc2cc(OC)c(OCc3cccc(S(=O)(=O)O)c3)cc12 |  | 101 | 134 | > 50 | 
23 | Cc1oc2cc(OCc3ccccc3)c(OS(=O)(=O)O)cc2c1C(=O)O |  |  | > 500 | > 50 | 
24 | CCOC(=O)c1c(C)oc2cc(OS(=O)(=O)O)c(OCc3oc4cc(OC)c(OS(=O)(=O)O)cc4c3C(=O)OCC)cc12 | inactive |  | > 300 |  | 
25 | CCOC(=O)c1c(C)oc2cc(OCC3CCCCC3)c(OS(=O)(=O)O)cc12 |  |  | > 500 | > 50 | 
26 | CCOC(=O)c1c(C)oc2cc(OCC3CCCCC3)c(OCc3oc4cc(OC)c(OS(=O)(=O)O)cc4c3C(=O)OCC)cc12 | > 50% | 63 | 2.6 |  | 
27 | COC(=O)c1c(C)oc2cc(OCc3cccc(OS(=O)(=O)O)c3)c(OCc3cccc(S(=O)(=O)O)c3)cc12 |  |  | > 500 | > 50 | 
